Tests used:
[1] = biological target: cGMP-specific 3',5'-cyclic phosphodiesterase (Homo sapiens, UniProt O76074); experiment: Inhibition of human platelet PDE5 by [3H]cGMP scintillation proximity assay
[2] = Inhibition of bovine PDE6 by [3H]cGMP scintillation proximity assay; parameters: species or system Bos taurus
[3] = Inhibition of bovine PDE1 by [3H]cGMP scintillation proximity assay; parameters: species or system Bos taurus
[4] = biological target: Phosphodiesterase 3 (Homo sapiens, UniProt Q14432+Q13370); experiment: Inhibition of human platelet PDE3 by [3H]cGMP scintillation proximity assay
[5] = Permeability from apical to basolateral side of Caco-2 cell membrane; type: ADME, cell-based; settings: human
[6] = biological target: 3',5'-cyclic-AMP phosphodiesterase 4B (Homo sapiens, UniProt Q07343); experiment: Inhibition of human recombinant PDE4B by […] scintillation proximity assay
[7] = biological target: 3',5'-cyclic-AMP phosphodiesterase 4D (Homo sapiens, UniProt Q08499); experiment: Inhibition of human recombinant PDE4D by […] scintillation proximity assay
[8] = biological target: High affinity 3',5'-cyclic-AMP phosphodiesterase 7A (Homo sapiens, UniProt Q13946); experiment: Inhibition of human recombinant PDE7A by […] scintillation proximity assay
[9] = biological target: cGMP-dependent 3',5'-cyclic phosphodiesterase (Homo sapiens, UniProt O00408); experiment: Inhibition of human platelet PDE2 by [3H]cGMP scintillation proximity assay
[10] = Oral bioavailability in dog at 2.5 mg/kg; type: ADME, organism-based, Canis lupus familiaris; settings: in vivo
In short: (§1)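 Dog pharmacokinetics: clearance, half-life and Vss came from IV dosing. Bioavailability came from oral dosing at 2.5 mg/kg. Values are means ± SEM.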

[11] = biological target: T1, Adenosine receptor A1 (Homo sapiens, UniProt P30542); experiment: Inhibition of adenosine A1 receptor
T1 sequence (P30542 whole entry): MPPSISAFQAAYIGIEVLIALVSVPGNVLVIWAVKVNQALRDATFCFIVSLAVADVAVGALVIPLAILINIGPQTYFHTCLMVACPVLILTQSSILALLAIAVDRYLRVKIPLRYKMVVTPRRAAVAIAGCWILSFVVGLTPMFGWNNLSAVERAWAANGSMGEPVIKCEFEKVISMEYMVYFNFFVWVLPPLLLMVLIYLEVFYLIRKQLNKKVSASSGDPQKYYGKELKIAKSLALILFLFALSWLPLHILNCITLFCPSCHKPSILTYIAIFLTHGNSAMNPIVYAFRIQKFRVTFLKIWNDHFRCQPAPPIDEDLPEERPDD
In short: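 Binding was profiled in a contract Spectrum Screen panel of 111 receptors. Adenosine A1 activity was reported as Ki.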

[12] = Inhibition of adenosine transporter; parameters: species or system Homo sapiens
[13] = Intrinsic clearance in rat microsomes; type: ADME, Microsome
[14] = Intrinsic clearance in human microsomes; type: ADME, Microsome
[15] = Intrinsic clearance in dog microsomes; type: ADME, Canis lupus familiaris, Liver, Microsome
[16] = Half life in rat at 0.8 mg/kg, iv; type: ADME, organism-based; parameters: dose 0.8 mg/kg, route intravenous; settings: in vivo
In short: (§2)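 Rat pharmacokinetics: IV bolus at 0.8 mg/kg gave clearance, half-life and Vss. […] Values are means ± SEM.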

[17] = Clearance in rat at 0.8 mg/kg, iv; type: ADME, organism-based; parameters: dose 0.8 mg/kg, route intravenous; settings: in vivo; in short: as §2
[18] = Volume of distribution at steady state in rat; type: ADME, organism-based; settings: in vivo, read-out: Vdss; in short: as §2
[19] = Bioavailability in rat at 3.3 mg/kg, intraduodenally; type: ADME, organism-based; settings: in vivo; in short: as §2
[20] = Half life in dog at 0.2 mg/kg, iv; type: ADME, organism-based, Canis lupus familiaris; parameters: dose 0.2 mg/kg, route intravenous; settings: in vivo; in short: as §1
[21] = Clearance in iv dosed dog; type: ADME, organism-based, Canis lupus familiaris; settings: in vivo; in short: as §1
[22] = Volume of distribution at steady state in dog; type: ADME, organism-based, Canis lupus familiaris; settings: in vivo, read-out: Vdss; in short: as §1

Sequence of cGMP-dependent 3',5'-cyclic phosphodiesterase (O00408 whole entry): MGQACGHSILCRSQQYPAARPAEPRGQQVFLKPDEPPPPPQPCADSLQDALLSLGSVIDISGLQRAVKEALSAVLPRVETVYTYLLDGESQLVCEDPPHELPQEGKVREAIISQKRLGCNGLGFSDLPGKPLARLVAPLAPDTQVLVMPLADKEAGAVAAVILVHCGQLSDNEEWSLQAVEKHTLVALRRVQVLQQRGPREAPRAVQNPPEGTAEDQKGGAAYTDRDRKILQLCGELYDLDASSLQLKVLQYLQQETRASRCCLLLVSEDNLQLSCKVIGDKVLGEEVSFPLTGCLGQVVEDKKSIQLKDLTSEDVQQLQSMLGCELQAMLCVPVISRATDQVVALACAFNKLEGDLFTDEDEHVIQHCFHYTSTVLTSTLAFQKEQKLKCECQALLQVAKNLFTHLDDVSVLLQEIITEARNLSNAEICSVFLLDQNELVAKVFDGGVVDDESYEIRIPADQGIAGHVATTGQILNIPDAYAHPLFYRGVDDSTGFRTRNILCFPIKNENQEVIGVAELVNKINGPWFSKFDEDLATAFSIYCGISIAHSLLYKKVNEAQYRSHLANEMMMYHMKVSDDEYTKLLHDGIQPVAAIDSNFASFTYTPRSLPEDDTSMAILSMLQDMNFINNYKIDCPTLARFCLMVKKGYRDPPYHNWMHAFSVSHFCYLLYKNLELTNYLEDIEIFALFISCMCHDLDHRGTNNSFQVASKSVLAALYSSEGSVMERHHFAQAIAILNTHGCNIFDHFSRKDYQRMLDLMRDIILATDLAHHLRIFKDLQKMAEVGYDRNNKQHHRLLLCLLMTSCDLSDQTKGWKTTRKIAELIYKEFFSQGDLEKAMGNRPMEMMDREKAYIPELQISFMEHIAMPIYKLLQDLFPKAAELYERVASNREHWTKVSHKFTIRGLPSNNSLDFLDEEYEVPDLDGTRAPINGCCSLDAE
Sequence of 3',5'-cyclic-AMP phosphodiesterase 4D (Q08499 whole entry): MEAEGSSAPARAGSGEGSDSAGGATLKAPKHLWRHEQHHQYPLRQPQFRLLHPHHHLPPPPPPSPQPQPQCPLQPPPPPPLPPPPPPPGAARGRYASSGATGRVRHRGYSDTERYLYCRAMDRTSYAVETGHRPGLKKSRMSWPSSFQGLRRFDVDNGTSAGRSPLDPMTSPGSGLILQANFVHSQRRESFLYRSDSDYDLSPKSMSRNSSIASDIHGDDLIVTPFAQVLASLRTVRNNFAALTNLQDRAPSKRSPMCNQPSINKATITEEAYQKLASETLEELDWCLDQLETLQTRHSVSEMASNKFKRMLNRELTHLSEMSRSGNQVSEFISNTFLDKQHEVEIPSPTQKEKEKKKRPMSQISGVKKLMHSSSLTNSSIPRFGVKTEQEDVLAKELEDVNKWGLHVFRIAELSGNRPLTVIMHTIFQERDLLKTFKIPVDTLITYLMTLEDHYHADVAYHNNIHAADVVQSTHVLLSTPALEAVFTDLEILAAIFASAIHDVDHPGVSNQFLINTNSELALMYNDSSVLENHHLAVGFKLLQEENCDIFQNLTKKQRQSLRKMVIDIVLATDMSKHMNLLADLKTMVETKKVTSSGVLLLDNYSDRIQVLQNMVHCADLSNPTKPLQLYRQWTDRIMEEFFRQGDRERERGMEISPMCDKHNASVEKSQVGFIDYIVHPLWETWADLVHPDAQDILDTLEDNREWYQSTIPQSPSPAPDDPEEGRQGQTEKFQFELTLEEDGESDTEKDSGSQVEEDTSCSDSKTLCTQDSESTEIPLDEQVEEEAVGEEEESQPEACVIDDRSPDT
Sequence of High affinity 3',5'-cyclic-AMP phosphodiesterase 7A (Q13946 whole entry): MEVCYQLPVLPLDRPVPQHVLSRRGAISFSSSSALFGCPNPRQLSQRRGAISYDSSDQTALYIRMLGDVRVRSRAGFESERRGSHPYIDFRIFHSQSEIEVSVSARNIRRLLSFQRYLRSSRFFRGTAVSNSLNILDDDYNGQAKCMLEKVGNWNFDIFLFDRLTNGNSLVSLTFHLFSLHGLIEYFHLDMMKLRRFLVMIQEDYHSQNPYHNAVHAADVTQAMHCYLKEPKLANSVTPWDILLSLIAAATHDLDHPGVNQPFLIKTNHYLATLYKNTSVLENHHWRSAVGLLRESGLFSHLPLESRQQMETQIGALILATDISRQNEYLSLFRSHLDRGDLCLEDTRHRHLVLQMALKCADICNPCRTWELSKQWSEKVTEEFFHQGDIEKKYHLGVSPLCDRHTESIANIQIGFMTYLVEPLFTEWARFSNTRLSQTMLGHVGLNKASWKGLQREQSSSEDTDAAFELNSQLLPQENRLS
Sequence of 3',5'-cyclic-AMP phosphodiesterase 4B (Q07343 whole entry): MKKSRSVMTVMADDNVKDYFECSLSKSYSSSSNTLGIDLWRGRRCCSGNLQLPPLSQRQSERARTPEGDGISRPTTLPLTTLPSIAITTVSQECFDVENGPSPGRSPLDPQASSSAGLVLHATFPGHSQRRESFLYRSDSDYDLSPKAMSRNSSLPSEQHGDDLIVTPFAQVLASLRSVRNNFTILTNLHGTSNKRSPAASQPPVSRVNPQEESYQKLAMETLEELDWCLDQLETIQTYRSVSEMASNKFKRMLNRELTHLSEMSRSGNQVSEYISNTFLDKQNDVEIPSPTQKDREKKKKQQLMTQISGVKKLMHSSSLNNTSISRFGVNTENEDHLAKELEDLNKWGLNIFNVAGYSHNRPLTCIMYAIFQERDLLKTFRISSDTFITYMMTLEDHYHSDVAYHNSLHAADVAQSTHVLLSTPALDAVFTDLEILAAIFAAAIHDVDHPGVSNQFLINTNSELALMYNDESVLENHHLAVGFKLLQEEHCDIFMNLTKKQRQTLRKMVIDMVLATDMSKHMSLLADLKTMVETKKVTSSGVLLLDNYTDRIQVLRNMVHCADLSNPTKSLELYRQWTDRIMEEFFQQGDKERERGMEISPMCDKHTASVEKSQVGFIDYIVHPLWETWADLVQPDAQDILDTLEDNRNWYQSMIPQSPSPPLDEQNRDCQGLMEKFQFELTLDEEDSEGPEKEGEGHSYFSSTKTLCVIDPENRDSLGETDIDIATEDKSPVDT

| SMILES | IC50 [1] [nM] | IC50 [2] [nM] | IC50 [3] [nM] | IC50 [4] [nM] | further results |
| --- | --- | --- | --- | --- | --- |
| CC(C)Cn1c(=O)n(C)c(=O)c2[nH]c(CC3CC4CCC3C4)nc21 (stereo unspecified) | 25 | 65 | – | – | – |
| CC(C)Cn1c(=O)n(C)c(=O)c2[nH]c(Cc3cncc4cc5c(cc34)OCO5)nc21 | 10000 | – | – | – | – |
| COc1cc2cncc(Cc3nc4c([nH]3)c(=O)n(CC(C)C)c(=O)n4CC(C)C)c2cc1OC | 462 | – | – | – | – |
| COc1cc2cncc(Cc3nc4c([nH]3)c(=O)n(C)c(=O)n4CC3CC3)c2cc1OC | 20 | 823 | 1320 | 1640 | – |
| COc1cc2cncc(C(C)c3nc4c([nH]3)c(=O)n(C)c(=O)n4CC(C)C)c2cc1OC (stereo unspecified) | 94 | – | – | – | – |
| COc1cc2cncc(Cc3nc4c([nH]3)c(=O)n(C)c(=O)n4Cc3ccc(NC(C)=O)cc3)c2cc1OC | 42 | 471 | – | – | – |
| CC(C)Cn1c(=O)n(C)c(=O)c2[nH]c(Cc3cncc4ccccc34)nc21 | 34 | 857 | 7290 | 1850 | – |
| COc1cc2c(Cc3nc4c([nH]3)c(=O)n(C)c(=O)n4CC(C)C)cnc(C)c2cc1OC | 2 | 226 | 72 | 42 | Papp A→B [5]: 0.9 ×10⁻⁶ cm/s |
| COc1cc2cncc(Cc3nc4c([nH]3)c(=O)n(C)c(=O)n4Cc3ccc(NS(=O)(=O)C(C)C)cc3)c2cc1OC | 5 | 399 | 3440 | 3130 | – |
| COc1cc2cncc(Cc3nc4c(c(=O)n(C)c(=O)n4CC(C)C)n3C)c2cc1OC | 553 | – | – | – | – |
| COc1ccc2cncc(Cc3nc4c([nH]3)c(=O)n(C)c(=O)n4CC(C)C)c2c1 [listing 1 of 2 here] | – | – | – | – | IC50 [6]: > 10000 nM; IC50 [7]: > 10000 nM; IC50 [8]: > 10000 nM; IC50 [9]: 4600 nM |
| C=C(C)Cn1c(=O)n(C)c(=O)c2[nH]c(Cc3cncc4cc(OC)c(OC)cc34)nc21 | 30 | 333 | – | – | – |
| COc1ccc2cncc(Cc3nc4c([nH]3)c(=O)n(C)c(=O)n4CC(C)C)c2c1 [listing 2 of 2 here] | – | 180 | 2850 | 2220 | bioavailability [10]: 103%; Ki [11]: 2300 nM; Ki [12]: 2800 nM; Papp A→B [5]: 13.8 ×10⁻⁶ cm/s; clearance [13]: 162 µL/min/mg; clearance [14]: 4 µL/min/mg; clearance [15]: 6 µL/min/mg; half-life [16]: 21 min; clearance [17]: 118 mL/min/kg; Vd [18]: 2.9 L/kg; bioavailability [19]: 1%; half-life [20]: 63.4 min; clearance [21]: 28.7 mL/min/kg; Vd [22]: 2.1 L/kg |
| COc1cc2cncc(Cc3nc4c([nH]3)c(=O)n(C)c(=O)n4CC(C)C)c2cc1OC | 9 | 389 | 417 | 299 | Papp A→B [5]: 31.8 ×10⁻⁶ cm/s |

Continued by falling IC50 [1], values first:

| IC50 [1] [nM] | IC50 [2] [nM] | IC50 [3] [nM] | IC50 [4] [nM] | SMILES | further results |
| --- | --- | --- | --- | --- | --- |
| 51 | 247 | – | – | COc1ccc2c(Cc3nc4c([nH]3)c(=O)n(C)c(=O)n4CC(C)C)cncc2c1 | – |
| 33 | 1820 | 3910 | – | COc1ccc(Cn2c(=O)n(C)c(=O)c3[nH]c(Cc4cncc5cc(OC)c(OC)cc45)nc32)cc1OC | – |
| 28 | 1130 | – | – | COc1cc2cncc(Cc3nc4c([nH]3)c(=O)n(C)c(=O)n4CC3CCCCC3)c2cc1OC | – |
| 26 | 525 | – | – | COc1cc2cnc(C)c(Cc3nc4c([nH]3)c(=O)n(C)c(=O)n4CC(C)C)c2cc1OC | – |
| 8 | 294 | 2790 | 1060 | COc1cc2cncc(Cc3nc4c([nH]3)c(=O)n(C)c(=O)n4CC(C)(C)C)c2cc1OC | Papp A→B [5]: 23.4 ×10⁻⁶ cm/s |
| 6 | 363 | 670 | 2710 | COc1cc2cncc(Cc3nc4c([nH]3)c(=O)n(C)c(=O)n4CC(C)CO)c2cc1OC (racemic) | – |
